ChEMBL document CHEMBL1144782, “Isoindolo[2,1-a]quinoxaline derivatives, novel potent antitumor agents with dual inhibition of tubulin polymerization and topoisomerase I” (2008)

Legend:
Assay type in all cases: functional
NCI-H226 = test: Antitumor activity against human NCI-H226 cells
Procedure, shortened: (§1)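 Run by the NCI in its in vitro disease-oriented screen of about 60 human tumour cell lines. For each line it reports pGI50 (50% net growth inhibition), pTGI (total growth inhibition) and pLC50 (50% net cell death), each as –log molar concentration. Where an effect was not reached within the tested range, the highest tested concentration was used.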

NCI-H23 = test: Antitumor activity against human NCI-H23 cells; procedure, shortened: as §1
[1] = Antitumor activity against human NCI-H322 cells; procedure, shortened: as §1
NCI-H460 [2] = test: Antitumor activity against human NCI-H460 cells; procedure, shortened: as §1
HCT-15 = test: Antitumor activity against human HCT15 cells; procedure, shortened: as §1
HT-29 = test: Antitumor activity against human HT29 cells; procedure, shortened: as §1
KM12 = test: Antitumor activity against human KM12 cells; procedure, shortened: as §1
SW-620 = test: Antitumor activity against human SW620 cells
Procedure, shortened: (§2)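 NCI 60-cell-line screen. Parameters were GI50 (50% net growth inhibition), TGI and LC50, each reported as –log molar concentration. Where an effect was not reached within the tested range, the highest tested concentration was used in the calculation.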

SF-295 = test: Antitumor activity against human SF295 cells; procedure, shortened: as §1
SNB-19 = test: Antitumor activity against human SNB19 cells; procedure, shortened: as §1
U-251 = test: Antitumor activity against human U251 cells; procedure, shortened: as §2
Malme-3M = test: Antitumor activity against human MALME3M cells; procedure, shortened: as §1
SK-MEL-2 = test: Antitumor activity against human SKMEL2 cells; procedure, shortened: as §1
SK-MEL-28 = test: Antitumor activity against human SKMEL28 cells; procedure, shortened: as §1
SK-MEL-5 = test: Antitumor activity against human SKMEL5 cells; procedure, shortened: as §1
UACC-257 = test: Antitumor activity against human UACC257 cells; procedure, shortened: as §2
OVCAR-3 = test: Antitumor activity against human OVCAR-3 cells; procedure, shortened: as §1
OVCAR-5 = test: Antitumor activity against human OVCAR5 cells; procedure, shortened: as §1
OVCAR-8 = test: Antitumor activity against human OVCAR8 cells; procedure, shortened: as §1
786-0 = test: Antitumor activity against human 786-0 cells; procedure, shortened: as §1
A498 = test: Antitumor activity against human A498 cells; procedure, shortened: as §1
ACHN = test: Antitumor activity against human ACHN cells; procedure, shortened: as §1
RXF 393 = test: Antitumor activity against human RXF393 cells; procedure, shortened: as §1
BT-549 = test: Antitumor activity against human BT549 cells; procedure, shortened: as §1
NCI-H460 [3] = test: Cell viability against human NCI-H460 cells at 10 uM
CCRF-CEM [4] = test: Antitumor activity against human CCRF-CEM cells; procedure, shortened: as §1
RPMI-8226 = test: Antitumor activity against human RPMI8226 cells; procedure, shortened: as §1
MOLT-4 = test: Antitumor activity against human MOLT4 cells; procedure, shortened: as §1
SR = test: Antitumor activity against human SR cells; procedure, shortened: as §2
EKVX = test: Antitumor activity against human EKVX cells; procedure, shortened: as §1
PC-3 = test: Antitumor activity against human PC3 cells; procedure, shortened: as §1
DU-145 = test: Antitumor activity against human DU145 cells; procedure, shortened: as §1
NCI/ADR-RES = test: Antitumor activity against human NCI/ADR-RES cells; procedure, shortened: as §1
Hs-578T = test: Antitumor activity against human HS578T cells; procedure, shortened: as §1
MDA-MB-435 = test: Antitumor activity against human MDA-MB-435 cells; procedure, shortened: as §1
MCF7 [5] = test: Growth inhibition of human MCF7 cells after 72 hrs by MTT assay; details: MCF7, 72 h
Procedure, shortened: (§3)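 Growth inhibition by MTT after 72 h incubation. Resistant sublines: LoVoDoxo and MCF-7 MDR were kept in 0.1 µg/mL doxorubicin; CEMVbl-100 was selected against vinblastine. GI50 given as mean ± SEM of three independent experiments. Resistance index is resistant-line GI50 over parental GI50.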

MCF7 [6] = test: Growth inhibition of human multidrug-resistant MCF7 cells after 72 hrs by MTT assay; details: MCF7, 72 h; procedure, shortened: as §3
MCF7 [7] = test: Resistance index, Ratio of GI50 for human multidrug-resistant MCF7 cells to GI50 for human MCF7 cells; procedure, shortened: as §3
CCRF-CEM [8] = test: Growth inhibition of human CEM cells after 72 hrs by MTT assay; procedure, shortened: as §3
CCRF-CEM [9] = test: Growth inhibition of human vinblastine-resistant CEM cells after 72 hrs by MTT assay; procedure, shortened: as §3
[10] = read-out: Log LC50 (the source's name) (converted)

**Q.** What does the source list for `O=c1[nH]c2cc(Cl)c(Cl)cc2n2cc3ccccc3c12`?
**A.** GI50 (NCI-H226): 18.6 µM; LC50 (50% net cell kill) (NCI-H226): 69.2 µM; TGI (NCI-H226; read-out: pTGI (converted)): 35.5 µM; GI50 (NCI-H23): 17.4 µM; LC50 (50% net cell kill) (NCI-H23): 56.2 µM; TGI (NCI-H23; read-out: pTGI (converted)): 30.9 µM; GI50 [1]: 13.5 µM; LC50 (50% net cell death) [1]: 55 µM; TGI ([1]; read-out: pTGI (converted)): 26.9 µM; GI50 (NCI-H460 [2]): 18.6 µM; CC50 (NCI-H460 [2]; [10]): 57.5 µM; TGI (NCI-H460 [2]; read-out: pTGI (converted)): 33.1 µM; GI50 (HCT-15): 16.6 µM; CC50 (HCT-15; [10]): 55 µM; TGI (HCT-15; read-out: pTGI (converted)): 30.2 µM; GI50 (HT-29): 28.8 µM; LC50 (HT-29): > 100 µM; TGI (HT-29; read-out: pTGI (converted)): > 100 µM; GI50 (KM12): 17.4 µM; LC50 (50% net cell death) (KM12): 56.2 µM; TGI (KM12; read-out: pTGI (converted)): 30.9 µM; GI50 (SW-620): 15.8 µM; CC50 (SW-620; [10]): 53.7 µM; TGI (SW-620; read-out: pTGI (converted)): 29.5 µM; GI50 (SF-295): 16.2 µM; CC50 (SF-295; [10]): 55 µM; TGI (SF-295; read-out: pTGI (converted)): 30.2 µM; GI50 (SNB-19): 21.9 µM; CC50 (SNB-19; [10]): > 100 µM; TGI (SNB-19; read-out: pTGI (converted)): 56.2 µM; GI50 (U-251): 16.2 µM; CC50 (U-251; [10]): 55 µM; TGI (U-251; read-out: pTGI (converted)): 30.2 µM; GI50 (Malme-3M): 17 µM; CC50 (Malme-3M; [10]): 63.1 µM; TGI (Malme-3M; read-out: pTGI (converted)): 32.4 µM; GI50 (SK-MEL-2): 25.1 µM; LC50 (SK-MEL-2): > 100 µM; TGI (SK-MEL-2; read-out: pTGI (converted)): 53.7 µM; GI50 (SK-MEL-28): 33.1 µM; CC50 (SK-MEL-28; [10]): > 100 µM; TGI (SK-MEL-28; read-out: pTGI (converted)): > 100 µM; GI50 (SK-MEL-5): 20 µM; LC50 (SK-MEL-5): 87.1 µM; TGI (SK-MEL-5; read-out: pTGI (converted)): 41.7 µM; GI50 (UACC-257): 20.4 µM; LC50 (UACC-257): > 100 µM; TGI (UACC-257; read-out: pTGI (converted)): 49 µM; GI50 (OVCAR-3): 18.6 µM; LC50 (50% net cell death) (OVCAR-3): 57.5 µM; TGI (OVCAR-3; read-out: pTGI (converted)): 32.4 µM; GI50 (OVCAR-5): 17 µM; LC50 (50% net cell death) (OVCAR-5): 55 µM; TGI (OVCAR-5; read-out: pTGI (converted)): 30.9 µM; GI50 (OVCAR-8): 18.6 µM; LC50 (50% net cell death) (OVCAR-8): 57.5 µM; TGI (OVCAR-8; read-out: pTGI (converted)): 32.4 µM; GI50 (786-0): 25.1 µM; CC50 (786-0; [10]): 63.1 µM; TGI (786-0; read-out: pTGI (converted)): 39.8 µM; GI50 (A498): 15.8 µM; CC50 (A498; [10]): 56.2 µM; TGI (A498; read-out: pTGI (converted)): 30.2 µM; GI50 (ACHN): 15.5 µM; LC50 (50% net cell kill) (ACHN): 53.7 µM; TGI (ACHN; read-out: pTGI (converted)): 28.8 µM; GI50 (RXF 393): 17.4 µM; CC50 (RXF 393; [10]): 56.2 µM; TGI (RXF 393; read-out: pTGI (converted)): 30.9 µM; GI50 (BT-549): 26.3 µM; LC50 (50% net cell kill) (BT-549): > 100 µM; TGI (BT-549; read-out: pTGI (converted)): 57.5 µM; Activity (NCI-H460 [3]): 0%; GI50 (CCRF-CEM [4]): 21.9 µM; LC50 (CCRF-CEM [4]): > 100 µM; TGI (CCRF-CEM [4]; read-out: pTGI (converted)): 49 µM; GI50 (RPMI-8226): 22.4 µM; CC50 (RPMI-8226; [10]): > 100 µM; TGI (RPMI-8226; read-out: pTGI (converted)): 49 µM; GI50 (MOLT-4): 18.6 µM; LC50 (MOLT-4): 72.4 µM; TGI (MOLT-4; read-out: pTGI (converted)): 37.2 µM; GI50 (SR): 17.4 µM; LC50 (SR): 87.1 µM; TGI (SR; read-out: pTGI (converted)): 38.9 µM; GI50 (EKVX): 21.9 µM; LC50 (50% net cell kill) (EKVX): 87.1 µM; TGI (EKVX; read-out: pTGI (converted)): 43.7 µM; GI50 (PC-3): 17.4 µM; LC50 (50% net cell death) (PC-3): 56.2 µM; TGI (PC-3; read-out: pTGI (converted)): 30.9 µM; GI50 (DU-145): 31.6 µM; GI50 (DU-145; Homo sapiens, DU-145): 17.8 µM; CC50 (DU-145; Homo sapiens, DU-145, read-out: Log LC50 (the source's name) (converted)): 56.2 µM; GI50 (NCI/ADR-RES): 17.8 µM; LC50 (NCI/ADR-RES): 56.2 µM; TGI (NCI/ADR-RES; read-out: pTGI (converted)): 31.6 µM; GI50 (Hs-578T): 20 µM; CC50 (Hs-578T; [10]): > 100 µM; TGI (Hs-578T; read-out: pTGI (converted)): 52.5 µM; GI50 (MDA-MB-435): 17 µM; LC50 (50% net cell death) (MDA-MB-435): 55 µM; TGI (MDA-MB-435; read-out: pTGI (converted)): 30.2 µM; GI50 (MCF7 [5]): 3.3 µM; GI50 (MCF7 [6]): 7.6 µM; RatioGI50 (MCF7 [7]): 2.3; GI50 (CCRF-CEM [8]): 2.2 µM; GI50 (CCRF-CEM [9]): 1.9 µM
